The values that follow come from ChEMBL document CHEMBL5126597, “Indazole MRL-871 interacts with PPARγ via a binding mode that induces partial agonism” (Bioorg Med Chem, 2022).

Activity calls are given as the source filed them. The calls are words filed in the database; no cut-off is given here.

Broadly, the ΔTm is the shift of the melting midpoint relative to a reference. Usually Kd stands for the constant that tells how readily two partners part at equilibrium.

The target in test [1] is T1, Peroxisome proliferator-activated receptor gamma (Homo sapiens) (UniProt P37231).
T1 sequence (whole entry): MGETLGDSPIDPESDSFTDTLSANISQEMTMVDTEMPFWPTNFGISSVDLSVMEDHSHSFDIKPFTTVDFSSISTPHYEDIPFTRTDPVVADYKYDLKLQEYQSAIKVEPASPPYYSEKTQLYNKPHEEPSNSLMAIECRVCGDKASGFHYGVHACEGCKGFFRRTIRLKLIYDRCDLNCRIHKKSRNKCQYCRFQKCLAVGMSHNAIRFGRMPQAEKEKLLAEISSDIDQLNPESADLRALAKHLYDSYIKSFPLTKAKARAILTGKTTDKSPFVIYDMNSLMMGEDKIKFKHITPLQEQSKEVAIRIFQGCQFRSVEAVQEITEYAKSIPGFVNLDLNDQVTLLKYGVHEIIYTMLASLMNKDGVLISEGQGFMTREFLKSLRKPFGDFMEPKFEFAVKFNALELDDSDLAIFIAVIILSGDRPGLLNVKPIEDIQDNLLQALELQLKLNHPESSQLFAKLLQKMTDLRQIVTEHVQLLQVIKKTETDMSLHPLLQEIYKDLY
The test can be described thus: Binding affinity to PPARgamma LBD (unknown origin) assessed as increase in thermal stability by differential scanning fluorimetry. To be noted: filed as partial agonist. A general note: In DSF a fluorescence change marks the thermal transition of the protein.

The target of test [2] is T1, Peroxisome proliferator-activated receptor gamma (Homo sapiens). The test can be described thus: Stabilization of PPARgamma LBD (unknown origin) assessed as change in melting temperature in presence of SR16832 by differential scanning fluorimetry.
Test [3] shares this target. The test is described as follows: Stabilization of PPARgamma LBD (unknown origin) assessed as change in melting temperature in presence of GW9662 by differential scanning fluorimetry.
Test [4] is described as follows: Stabilization of PPARgamma LBD (unknown origin)/FITC-labeled PGC-1alpha (unknown origin) protein-protein interaction assessed as dissociation constant by fluorescence anisotropy assay. Set-up: species or system Homo sapiens. The method in brief: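 Fluorescence anisotropy coactivator interaction assay: PPARγ LBD titrated to fluorophore-labelled PGC-1α peptide (10 nM) with DMSO or ligand at 10 µM. n = 3; representative data shown as mean ± s.d.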
(In general: Fluorescence polarisation rises when a labelled molecule tumbles more slowly, as on binding a larger partner.)

In test [5] the target is T1, Peroxisome proliferator-activated receptor gamma (Homo sapiens). The test is described as follows: Stabilization of PPARgamma LBD (unknown origin) assessed as melting temperature at 14 uM by differential scanning fluorimetry. The method, boiled down: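 Differential scanning fluorimetry of PPARγ LBD (3.5 µM) with or without ligand at 14 µM (four equivalents) to obtain melting temperature. n ≥ 3, mean ± s.d.; with vs without compound compared by unpaired t-test.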

For test [6] the target is unchanged. The test is described as follows: Stabilization of PPARgamma LBD (unknown origin) assessed as change in melting temperature by differential scanning fluorimetry.

As to `O=C(O)c1ccc(-c2nn(C(=O)c3c(Cl)cccc3C(F)(F)F)c3ccccc23)cc1`, the result in test [1] was Active. The ΔTm in test [2] is -0.6 °C; in test [3], 1.1 °C. Moreover, in test [4], the equilibrium dissociation constant (Kd) is 710 nM. Further, the Tm in test [5] stood at 50.2 °C.
On to `CN(CCOc1ccc(CC2SC(=O)NC2=O)cc1)c1ccccn1` (stereo not given) [ROSIGLITAZONE], for which the ΔTm in test [2] was -0.1 °C; in test [3], 0 °C. The equilibrium dissociation constant (Kd) in test [4] worked out at 370 nM.
For `COc1ccc2nccc(NC(=O)c3cc([N+](=O)[O-])ccc3Cl)c2c1`, the ΔTm in test [6] was determined as 4.4 °C.
As for `O=C(Nc1ccccc1)c1cc([N+](=O)[O-])ccc1Cl`, the shift in melting temperature (ΔTm) in test [6] stood at 3.9 °C.
